XiGFP reactiv: activators of inactive X chromosome reactivation, primary screen, imaging, XiGFP fibroblasts, GFP high-content imaging, set 2. hit rate 0.055% among 360,000. XiGFP mouse fibroblasts, % GFP-positive cells imaging, 3 d; cells co-treated with 5-aza-dC sensitizer; scaled so ellipticine positive control = 100%. activation, % at 7.58 µM. AID 743238, 2013;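 active = mean normalized replicate activation at least 10% and every replicate at or above 10%; inconclusive = only one of the two criteria met; inactive = mean below 10% and not all replicates reach 10%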;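 also: 0% = median of on-plate neutral control wells and 100% = ellipticine 6 µM median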
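Material: SV40-immortalized XiGFP fibroblast cells, line 68-5-11 | Buffer or medium: DMEM containing 5-aza-dC | Dosing: One concentration, pinned | Times: 3 d treatment, 15 min room-temperature fixation | Controls: Ellipticine 6 µM positive control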
Myeloid diff 2: induction of myeloid progenitor differentiation, primary screen, cell-based, flow cytometry, MLPCN library; ER-HoxA9 myeloid progenitors, lysozyme-GFP differentiation; hit rate 1% among 360,000; AID 624256, 2012; calls only at 10 µM;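 active = normalized GFP-positive differentiation at or above the plate's own cutoff, the solvent-only control mean plus 3 SD; inconclusive = no clear call, values can overlap the other calls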;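 also: cells exposed to compound for four days before flow analysis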
ABCB6 inh MLPCN: ABCB6 transporter inhibitors, primary screen, K562-ABCB6 cells, flow cytometry, MLPCN library | K562-ABCB6 porphyrin accumulation, 1 h; stronger effect = lower value | hit rate 0.19% among 360,000 | fluorescence ratio to DMSO, % at 10 µM;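 active = fluorescence ratio to DMSO below 75%, the collection mean minus 3 SD; inconclusive = too few cells collected in the well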;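 also: signal is porphyrin accumulated inside mitochondria; 100% equals median channel fluorescence of DMSO control wells; lower ratio means ABCB6 inhibition with less porphyrin fluorescence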
Target sequence (Q9NP58 whole entry, looked up): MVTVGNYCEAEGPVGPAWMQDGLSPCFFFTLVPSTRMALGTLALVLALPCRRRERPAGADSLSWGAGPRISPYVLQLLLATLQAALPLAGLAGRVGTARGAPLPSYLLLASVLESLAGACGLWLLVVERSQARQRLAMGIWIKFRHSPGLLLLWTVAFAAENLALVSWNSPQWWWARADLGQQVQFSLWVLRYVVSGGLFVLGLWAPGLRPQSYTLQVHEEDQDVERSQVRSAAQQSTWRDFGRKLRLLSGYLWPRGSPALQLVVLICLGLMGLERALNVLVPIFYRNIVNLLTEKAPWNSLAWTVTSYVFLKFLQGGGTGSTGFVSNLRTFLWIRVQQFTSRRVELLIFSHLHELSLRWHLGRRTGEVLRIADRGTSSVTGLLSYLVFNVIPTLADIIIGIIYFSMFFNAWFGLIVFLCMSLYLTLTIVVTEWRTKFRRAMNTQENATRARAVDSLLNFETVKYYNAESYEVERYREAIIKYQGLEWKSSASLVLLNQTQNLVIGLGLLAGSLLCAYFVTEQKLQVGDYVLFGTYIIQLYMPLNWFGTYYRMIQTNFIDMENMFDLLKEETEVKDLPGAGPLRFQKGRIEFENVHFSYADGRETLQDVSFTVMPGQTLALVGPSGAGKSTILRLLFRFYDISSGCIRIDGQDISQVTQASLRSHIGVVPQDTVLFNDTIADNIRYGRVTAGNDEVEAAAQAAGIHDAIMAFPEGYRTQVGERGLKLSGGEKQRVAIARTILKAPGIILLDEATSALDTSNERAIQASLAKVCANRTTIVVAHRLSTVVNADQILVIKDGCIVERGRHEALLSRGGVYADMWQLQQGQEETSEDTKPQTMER
ABCB6 blocker 1: ABCB6 transporter inhibitors, confirmation, K562-ABCB6 cells, flow cytometry, cherry pick 1; shares compounds with ABCB6 inh MLPCN; K562-ABCB6 porphyrin accumulation, 1 h; stronger effect = lower value; ratio response (% of DMSO), % at 10 µM; 700 tested, under 10 active; AID 602430, 2012;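 active = repeat-averaged ratio response below 75% of DMSO, the collection mean minus 3 SD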;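 also: median porphyrin fluorescence at 575 nm with 488 nm excitation from mitochondria; lower ratio means less porphyrin signal so ABCB6 inhibition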
* marks the source's active call; other numbers are inactive results; i = inactive; ? = inconclusive; · = no result shown; + = active, no number. This is one part of a sample in which hits are shown more often than they occur.

SMILES	XiGFP reactiv	Myeloid diff 2	ABCB6 inh MLPCN	ABCB6 blocker 1
CCOC(=O)N1CCN(C(=O)CCNS(=O)(=O)c2ccccc2)CC1	0	i	98	·
C[C@@H]1CN([C@@H](C)CO)C(=O)c2cc(NC(=O)CCCCCC(=O)Nc3ccccc3N)ccc2O[C@@H]1CN(C)C(=O)Nc1ccc(C(F)(F)F)cc1	0	·	·	·
O=C(COC(=O)c1cccc(S(=O)(=O)N2CCCCC2)c1)NCc1ccccc1	0	i	92	·
CN(Cc1ccccc1)N=Nc1ccccc1	0	i	97	·
C/C=C/c1cnc2c(c1)C(=O)N([C@@H](C)CO)C[C@@H](C)[C@@H](CN(C)C(=O)Nc1ccc(F)cc1)O2	-1	·	·	·
COc1cc(-c2nnc(SCC(=O)Nc3cc(C)on3)n2C)cc(OC)c1O	·	i	95	·
COc1ccc(CNC(=O)CSc2nnc(C)s2)cc1	·	i	74*	97
O=C(C[C@H]1C=C[C@H](NS(=O)(=O)c2ccc(F)cc2)[C@H](CO)O1)NC1CCC1	0	·	·	·
CN(C)C(=O)C[C@@H]1CC[C@H]2[C@@H](COC[C@@H](O)CN2Cc2ccc(C(F)(F)F)cc2)O1	1	·	·	·
CC(C)CCNC(=O)CCc1nnc2ccc(N3CCC(C)CC3)nn12	0	i	97	100
O=C(Nc1cc(S(=O)(=O)N2CCOCC2)ccc1N1CCOCC1)c1ccc([N+](=O)[O-])s1	0	i	103	·
CC1(C(=O)Nc2cccnc2)Cc2c(-c3cccc(C(F)(F)F)c3)ccnc2O1 (stereo not given)	0	i	94	97
O=C(Cc1ccccn1)N1CC2(C1)[C@H](c1ccccc1)[C@H](CO)N2C(=O)c1ccncc1	0	·	·	·
CCn1c(SCC(=O)c2ccccc2)nnc1-c1cccnc1	0	i	71*	101
Cn1nc(-c2ccccc2)c(C(O)c2ccc(Cl)cc2)c1Cl (stereo not given)	·	i	100	·
Cc1nn(C)cc1C1C2=C(CC(C)(C)CC2=O)N(c2ccccc2)C2=C1C(=O)CC(C)(C)C2	·	i	106	·
Cc1cc(C)cc(CC(=O)N2CCC2(C)C(=O)NS(=O)(=O)c2ccc(C#N)cc2)c1 (stereo not given)	0	i	93	103
O=C(/C(=C(\[O-])c1ccccc1)[n+]1ccc2ccccc2c1)c1ccc(Cl)cc1	·	i	124	·
O=C(C1CCN(S(=O)(=O)c2ccc(Cl)cc2)CC1)N1CCC1	0	i	99	·
COCC(=O)Nc1ccc2c(c1)OC[C@@H](C)N(Cc1ccccc1)C[C@@H](C)[C@H](OC)CN(C)C2=O	0	·	·	·
CCOc1ccc(C2Nc3ccccc3NC3=C2C(=O)CC(C)(C)C3)cc1OC (stereo not given)	0	i	66*	99
C[C@H](CO)N1C[C@H](C)[C@@H](CN(C)CC2CC2)Oc2ccc(NS(=O)(=O)c3ccc(F)cc3)cc2CC1=O	0	·	·	·
C=CCn1c(C)cc(-c2csc(NC)n2)c1C	0	+	114	·
Cc1nc2ccccc2n1-c1ccccc1	·	i	93	·
